# OX1R antag-1: blocks the human orexin 1 receptor. inhibition, % at 5 µM. 330,000 compounds, 0.43% hits. CHO/OX1R cells, Fluo-8 calcium fluorescence, orexin A. O43613;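 active = inhibition above its plate's threshold, mean inhibition of all tested compounds on the plate plus 3 SD, cut at about 37% in these data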;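 note: 0% = orexin A challenge wells and 100% = SB-334867-A antagonist wells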
# OXTR ag: activates the human oxytocin receptor | P30559 | AID 2435 | CHO-OTR cells, Fluo-8 calcium fluorescence; normalized: DMSO 0%, oxytocin 100% | 320,000 compounds, 0.32% hits | activation, % at 3 µM;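 active = activation above the mean of all tested compounds plus 3 SD, cutoff set per screening run, cut at about 20% in these data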;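 note: peak over basal fluorescence ratio from a 100 s FLIPR kinetic read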
# Target sequence (P30559 whole entry, looked up): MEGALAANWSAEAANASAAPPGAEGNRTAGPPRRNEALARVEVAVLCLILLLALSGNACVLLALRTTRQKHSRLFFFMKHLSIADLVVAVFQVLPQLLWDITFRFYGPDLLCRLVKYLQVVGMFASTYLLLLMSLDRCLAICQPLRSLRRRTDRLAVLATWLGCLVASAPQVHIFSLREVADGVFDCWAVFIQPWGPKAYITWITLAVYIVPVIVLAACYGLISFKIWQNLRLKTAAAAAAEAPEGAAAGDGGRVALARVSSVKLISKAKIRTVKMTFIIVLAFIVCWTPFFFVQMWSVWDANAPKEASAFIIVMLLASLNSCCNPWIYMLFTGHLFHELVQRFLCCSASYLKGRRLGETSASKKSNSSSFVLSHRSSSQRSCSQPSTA
# OX1R antag-2: OX1R (human) antagonism | AID 485270 | OX1R-expressing cells, FRET antagonist read-out | O43613 | 330,000 compounds, 1.8% hits | inhibition, % at 6.6 µM; in the data active = inhibition mostly above about 38%, no sharp cut-off; inactive = mostly below about 40%;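 note: 0% = agonist challenge alone and 100% = reference antagonist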
# V1R ag counter: V1a receptor agonism, counter-screen for OXTR agonists. P37288. CHO-V1R cells, Fluo-8 calcium fluorescence, agonist mode; 0% DMSO, 100% 3 nM vasopressin. activation, % at 3 µM. 320,000 compounds, 0.25% hits. AID 2797;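 active = activation above the mean activation of all tested compounds plus 3 SD, per screening run, cut at about 20% in these data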;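 note: signal is peak over basal fluorescence ratio across a 100 second FLIPR read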
# CHO parental Ca: counter-screen: ATP calcium response change in parental CHO cells. parental CHO-K1, ATP-induced calcium, Fluo-8 fluorescence. inhibition, % at 5.6 µM. 330,000 compounds, 0.63% hits. AID 463079;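 active = inhibition above that plate's mean sample inhibition plus 3 SD, cut at about 26% in these data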;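 note: 0% = ATP-challenged DMSO wells and 100% = DMSO wells without ATP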
#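 Test system: untransfected parental CHO cell line; also added: ATP stimulus; dosing: 5.6 µM, single dose; signal: calcium-sensitive Fluo-8 fluorescence; measure: percent inhibition of ATP-evoked calcium rise, normalized to controls; benchmarks: low control ATP plus DMSO, high control DMSO only; replication: one well per compound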
# OXTR potentiator: potentiators of human oxytocin receptor; P30559; CHO-OTR cells, Fluo-8 calcium fluorescence, potentiator mode; 0% = oxytocin EC15, 100% = EC100; activation, % at 3 µM; 320,000 compounds, 0.061% hits;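 active = activation above that plate's cutoff, the mean activation of tested compounds plus 3 SD, cut at about 6.6% in these data, passing the limit was not always enough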;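 note: 100% uses oxytocin at 75 nM as the full agonist control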
#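 System: human OTR in CHO cells; Also added: sub-maximal oxytocin, roughly EC15; Timing: compound 6 min at room temperature before oxytocin, 100 s read; Technique: Fluo-8 intracellular calcium fluorescence, ex 470-495, em 515-575 nm; Controls: oxytocin EC15 low and EC100 high; Replication: singlicate.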
# OX1R Fluo8 conf: confirmation of human orexin 1 receptor antagonists; shares compounds with OX1R antag-1; CHO/OX1R cells, orexin A calcium Fluo-8 fluorescence; inhibition, % at 5 µM; 1,100 compounds, 38% hits; in the data active = inhibition above about 29%;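 note: 0% = agonist challenge alone and 100% = reference antagonist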
# CHO Ca counter: counter-screen for OX1R antagonists: effect in parental CHO cells; AID 492965; parental CHO-K1, ATP-induced calcium, Fluo-8 fluorescence; 1,100 compounds, 9.3% hits; inhibition, % at 5.6 µM; shares compounds with OX1R antag-1;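 active = inhibition above a per-plate limit, the mean inhibition of that plate's test compounds plus 3 SD, cut at about 25% in these data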;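 note: 0% = ATP challenge with DMSO and 100% = DMSO without ATP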
# OX1R HTRF confirm: confirmation of human orexin 1 receptor antagonists, HTRF format | shares compounds with OX1R antag-2 | OX1R-expressing cells, HTRF antagonist assay | inhibition, % at 6.6 µM | 1,800 compounds, 49% hits | AID 492964; in the data active = inhibition above about 55%;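 note: CHO cells expressing OX1R stimulated with orexin A at about EC80; 0% = agonist challenge alone and 100% = reference antagonist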
# CHO-K1 HTRF cnt: counter-screen: parental CHO-K1 HTRF response; shares compounds with OX1R antag-2; AID 493232; parental CHO-K1 cells, HTRF counterscreen; inhibition, % at 6.6 µM; 1,800 compounds, 48% hits; in the data active = inhibition above about 17%;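 note: 0% = agonist challenge with vehicle and 100% = vehicle alone without agonist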
# * = called active by the depositor; . = no result given. Most compounds without a hit are left out; they make up all but 2.7% or so of the library.
SMILES,OX1R antag-1,OXTR ag,OX1R antag-2,V1R ag counter,CHO parental Ca,OXTR potentiator,OX1R Fluo8 conf,CHO Ca counter,OX1R HTRF confirm,CHO-K1 HTRF cnt
CCn1c(SCC(=O)N2CCCC2)nc2ccccc2c1=O,33.7*,-0.2,16.4,0.8,-21.8,-1.5,-0.4,-8.1,.,.
Cc1ccc(OCCN(C)C(=O)C2CCC(=O)N(CCCN3CCCC3=O)C2)cc1 (stereo unspecified),-17.5,0.9,13.0,-1.0,0.4,-1.3,.,.,.,.
CC(=O)Nc1ccc(NC(=O)C(C)OC(=O)C(C)SCC(=O)Nc2ccc(F)cc2)cc1 (stereo unspecified),27.7,-0.1,89.0*,-0.6,-4.0,-7.8,45.8*,-2.0,86.8*,-0.6
Cc1cccc(OCCSc2nc3ccccc3n2CCC(=O)O)c1,31.6,-1.0,97.3*,1.3,-3.2,0.0,35.0*,2.7,83.0*,5.0
Cc1ccc2nc(SCC(=O)c3c(C)[nH]c4ccccc34)[nH]c2c1,32.5,1.8,88.9*,2.5,-11.1,-11.6,29.4*,-5.2,78.3*,-1.4
CCc1ccc(Cn2nnc(C(=O)Nc3cccc(C)c3)c2N)cc1,3.2,14.3,3.8,10.6,-9.2,-8.8,.,.,.,.
Cc1c(NS(=O)(=O)c2cccc(C(=O)OCC(=O)N(C)C3CCCCC3)c2)c(=O)n(-c2ccccc2)n1C,37.3*,-0.5,98.3*,-1.1,-15.6,-8.4,57.6*,-11.0,89.7*,-1.4
O=C(NC1CCN(Cc2ccccc2)CC1)C1CCN(S(=O)(=O)c2cccc3cccnc23)CC1,-6.1,0.1,13.6,-0.1,-18.5,2.6,.,.,.,.
Cc1cc(C)n2nc(C(=O)Nc3ccc4c(c3)CCC4)nc2n1,-13.5,0.1,-13.7,0.8,-19.9,-12.8,.,.,.,.
Cc1ccc(S(=O)(=O)N(C)c2ccc(OC(=O)c3cccs3)cc2)cc1,37.2,2.9,6.0,3.8,9.3,-8.9,-4.7,-2.7,.,.
CCN(CC)C(=O)CSc1nc2c(sc(=S)n2-c2ccccc2OC)c(=O)n1-c1ccccc1,31.4,-1.3,75.7*,0.1,-35.7,-10.8,38.5*,-8.2,69.2*,0.6
O=C(O)Cc1ccc(S(=O)(=O)N2CCCC2)s1,3.6,1.4,5.1,0.1,-5.1,-3.3,.,.,.,.
O=c1cc[nH]c2ccc([N+](=O)[O-])cc12,1.4,0.2,122.1*,-0.3,-12.6,-7.0,.,.,51.2,60.7*
Cc1ccc(N2C(=O)/C(=C\c3ccc(C(C)C)cc3)N=C2SC2CCOC2=O)cc1 (stereo unspecified),-13.3,-0.8,8.2,-0.2,-7.8,-9.4,.,.,.,.
O=C(OCC#CCSc1nnc(-c2cccc3ccccc23)o1)c1cccc2[nH]ccc12,68.3*,0.6,66.5*,0.7,-10.7,-1.9,30.0*,-7.9,88.0*,-0.8
Cc1ccccc1-n1nnnc1SCC(C)C,-23.5,-2.8,17.1,-0.9,-13.1,-2.4,.,.,.,.
N#CCC(=O)Nc1ccc(C(=O)Nc2cccnc2)cc1,32.0,-0.5,90.7*,0.2,-2.3,-5.8,2.8,13.1,22.8,-2.8
CN1CCN(c2nc(-c3ccc(Cl)cc3Cl)nc3ccccc23)CC1,-21.4,5.5,1.6,2.9,-14.7,-11.2,.,.,.,.
Cc1nc2c(-c3ccccc3)c(C)nn2c(N)c1-c1ccccc1,46.4*,-1.5,81.0*,-1.1,-17.0,-29.2,26.9,5.5,78.6*,12.4
CC1(C(=O)OCC(=O)NCCNC(=O)COC(=O)C2(C)CC2(Cl)Cl)CC1(Cl)Cl (stereo unspecified),-18.7,3.2,20.6,3.2,-14.7,-2.7,.,.,.,.
CC1CCCCN1C(=O)COC(=O)c1cc([N+](=O)[O-])ccc1N (stereo unspecified),-22.8,-0.7,38.8,0.1,-18.1,-3.9,.,.,.,.
COc1cccc(NC(=O)CN(C)C(=O)c2ccccc2-c2nc3ccccc3s2)c1,17.4,-1.9,99.8*,-1.3,-37.1,-8.3,16.5,-4.5,88.4*,5.4
Cc1cc(C)c2nc(NC(=O)CN3C(=O)NC4(CCCC4)C3=O)sc2c1,29.6,1.1,68.5*,1.6,-12.3,-1.4,17.5,-3.4,52.2,0.4
CCOC(=O)C1CCN(C(=O)CNC(=O)c2nn(-c3ccc(OC)cc3)c(=O)c3ccccc23)CC1,-31.7,-2.0,18.4,-0.1,-27.0,-11.2,.,.,.,.
CN(C)S(=O)(=O)n1cc(/C=C(\NC(=O)c2ccccc2)C(=O)N2CCCC2)c2ccccc21,-30.5,-0.2,2.5,2.6,-26.6,-6.4,.,.,.,.
SMILES,OX1R antag-1,OXTR ag,OX1R antag-2,V1R ag counter,CHO parental Ca,OXTR potentiator,OX1R Fluo8 conf,CHO Ca counter,OX1R HTRF confirm,CHO-K1 HTRF cnt
Cc1cc2nn(-c3ccccc3)nc2cc1NC(=O)c1cccs1,61.2*,1.0,79.5*,1.6,-12.7,-9.4,16.6,1.5,69.7*,18.5*
Cc1cc(SCC(=O)c2ccc3c(c2)OCO3)nc2ccccc12,36.3,0.0,59.0*,0.6,-20.8,-4.3,11.2,-8.8,87.0*,-1.9
O=c1c2ccccc2oc2cc(-c3ccc4cc[nH]c4c3)ccc12,75.1*,1.8,79.6*,1.4,-26.9,-9.8,21.8,-7.5,77.7*,1.7
COc1cc(/C=C(\C#N)c2ccccn2)ccc1OCC(=O)Nc1ccc(Br)cc1,-24.1,-1.1,26.8,0.6,1.0,-15.1,.,.,.,.
C/C=C/C(O)c1ccc2ccccc2c1 (stereo unspecified),-5.8,-0.2,14.4,1.0,-14.2,-10.9,.,.,.,.
Cc1nc(SCC(=O)NCc2ccc3c(c2)OCO3)nc(C)c1C,1.2,0.7,5.6,0.0,-10.1,-0.8,.,.,.,.
COc1ccc2sc(-c3ccc(S(C)(=O)=O)cc3)c(C#CCO)c2c1,64.7*,2.6,59.3*,4.8,10.3,-6.1,20.8,0.7,60.4*,13.2
CCOC(=O)C1=C(N)N2C(=O)C(C)SC2=C(C(=O)OCC)C1c1ccccc1 (stereo unspecified),-21.4,-0.4,-1.5,1.1,-6.2,-9.5,.,.,.,.
